These results are taken from ChEMBL document CHEMBL2010764, “Novel alkynylphosphonate analogue of calcitriol with potent antiproliferative effects in cancer cells and lack of calcemic activity” (ACS Med Chem Lett, 2011).

Activity calls are given as the source filed them. The rule behind the calls is not given here. Where only a bound is given, the exact number is not on record here.

The subject of series [1] is Mus musculus. Kind of series: Hypercalcemic activity in CF1 mouse assessed as increase in plasma calcium level at 5 to 20 ug/kg, ip qd for 5 days measured after 96 hrs. It is filed as functional, organism-based. In a few lines:
(§1)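 Mice (n = 5/group) received daily intraperitoneal injections of agent or isopropanol vehicle at 5 or 20 μg/kg body weight for 5 days. Blood was taken before dosing (0 h) and at 24, 48, 72 and 96 h. Plasma calcium was read by Arsenazo III absorbance. Means ± SE; experiment repeated twice.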

Series [2] in a line: AUC in mouse at 5 ug/kg. It is filed as ADME, organism-based. The following applies: plasma, 0.005 mg/kg.
A short description of series [3]: Cmax in mouse at 5 ug/kg. The following applies: in vivo, 0.005 mg/kg. It is filed as ADME, organism-based. The arrangement: dose 5 ug/kg.
Series [4] deals with Mus musculus. In words: Toxicity in CF1 mouse assessed as mortality at 5 to 20 ug/kg, ip qd for 5 days. It is filed as organism-based. The following applies: in vivo, 120 h. In a few lines:
(§2)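 Mice in three groups (n = 5/group) received daily intraperitoneal injections of test agent, calcitriol, or isopropanol vehicle at 5 or 20 μg/kg body weight for 5 days. Survival was followed through the examination period, with blood sampled before dosing and at 24, 48, 72 and 96 h for plasma calcium (Arsenazo III absorbance). Liver, duodenum, lungs and kidneys were inspected macroscopically.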

The test system of a further series is LM3. Kind of series: Antiproliferative activity against mouse LM3 cells assessed as decrease in cell survival at 0.1 to 100 nM after 72 hrs by WST1 assay. It is filed as functional, cell-based. In outline: (§3)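 Cells exposed to the test agent or isopropanol vehicle over 72 h, across 0.1–100 nM; proliferation expressed as percentage of vehicle. Experiments repeated at least three times per cell line; one-way ANOVA with Bonferroni post-test.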

Series [5] has as its system T98G. Kind of series: Antiproliferative activity against human T98G cells harboring scrambled shRNA assessed as decrease in cell number at 10 nM after 72 hrs by WST assay. It is filed as functional, cell-based. In outline:
(§4)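 T98G cells transfected with VDR-silencing shRNA plasmid or scrambled shRNA plasmid. 48 h after transfection, treated with 10 nM agent or vehicle, then counted 72 h after treatment. Triplicate wells, three independent experiments; mean ± SE. VDR knockdown was checked on lysates taken 48 h after transfection with 2 or 4 μg plasmid.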

For series [6], the system named is Mus musculus. Kind of series: Toxicity in CF1 mouse assessed as mortality at 5 ug/kg, ip qd for 5 days. It is filed as organism-based. The following applies: in vivo, 0.005 mg/kg, 120 h. In outline:
as §2

In series [7] the test system is Mus musculus. In words: Toxicity in CF1 mouse assessed as morphological alterations in duodenum at 5 to 20 ug/kg, ip qd for 5 days measured after 15 days. It is filed as organism-based. The following applies: in vivo, 360 h. In outline: (§5)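 Mice dosed intraperitoneally once daily for 5 days at 5 or 20 μg/kg in isopropanol vehicle. Liver, duodenum, lungs and kidneys were inspected visually for macroscopic morphological alterations after treatment.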

The subject of another series is SVEC vGPCR (Mouse). Kind of series: Antiproliferative activity against mouse SVEC vGPCR cells assessed as decrease in cell number after 72 hrs by WST assay.
The next series concerns HN12. Kind of series: Antiproliferative activity against human HN12 cells assessed as decrease in cell number at 1 nM after 72 hrs by hemocytometeric analysis. It is filed as functional, cell-based. In a few lines:
as §3

In series [8] the test system is T98G. In words: Antiproliferative activity against human T98G cells harboring plasmid silencing VDR assessed as decrease in cell number at 10 nM after 72 hrs by WST assay. It is filed as functional, cell-based. In outline: as §4
Series [9] deals with Mus musculus. In words: Toxicity in CF1 mouse assessed as morphological alterations in liver at 5 to 20 ug/kg, ip qd for 5 days measured after 15 days. It is filed as organism-based. The following applies: in vivo, 360 h. In outline: as §5
Series [10] is described as follows: Antiproliferative activity against mouse LM05e cells assessed as decrease in cell number after 72 hrs by WST assay. It is filed as functional, cell-based.
Series [11] has as its system Mus musculus. Kind of series: Toxicity in CF1 mouse assessed as morphological alterations in lung at 5 to 20 ug/kg, ip qd for 5 days measured after 15 days. The note with it: in vivo, 360 h. It is filed as organism-based. In outline:
as §5

Series [12] concerns Mus musculus. In words: Hypercalcemic activity in CF1 mouse assessed as increase in plasma calcium level at 5 ug/kg, ip qd for 5 days measured after 96 hrs. It is filed as functional, organism-based. In outline: as §1
In series [13] the test system is T98G. In words: Antiproliferative activity against human T98G cells assessed as decrease in cell number after 72 hrs by WST assay. It is filed as functional, cell-based. In a few lines:
as §3

The subject of series [14] is Mus musculus. In words: Hypercalcemic activity in CF1 mouse assessed as increase in plasma calcium level at 20 ug/kg, ip qd for 5 days measured after 96 hrs. It is filed as functional, organism-based. In outline:
as §1

Series [15] is described as follows: Antiproliferative activity against human HN12 cells assessed as decrease in cell number after 72 hrs by WST assay. It is filed as functional, cell-based. The note with it: HN12, 72 h.
Another series concerns HCT-116. Kind of series: Antiproliferative activity against human HCT116 cells assessed as decrease in cell survival at 0.1 to 100 nM after 72 hrs by WST1 assay. It is filed as functional, cell-based. In outline: as §3
Series [16] relates to Mus musculus. In words: Toxicity in CF1 mouse assessed as morphological alterations in kidney at 5 to 20 ug/kg, ip qd for 5 days measured after 15 days. The following applies: in vivo, 360 h. It is filed as organism-based. In outline: as §5
The subject of series [17] is Mus musculus. Kind of series: Toxicity in CF1 mouse assessed as mortality at 20 ug/kg, ip qd for 5 days. It is filed as organism-based. The following applies: in vivo, 0.02 mg/kg, 120 h. In outline:
as §2

The next series concerns T47D. Kind of series: Antiproliferative activity against human T47D cells assessed as decrease in cell number after 72 hrs by WST assay. It is filed as functional, cell-based.

For `C=C1/C(=C\C=C2/CCC[C@]3(C)[C@@H]([C@H](C)CCCC(C)(C)O)CC[C@@H]23)C[C@@H](O)C[C@@H]1O` [CALCITRIOL], the result with Mus musculus [1] was Active. The AUC in series [2] is more than 40 ng·h/mL. For the same compound, the Cmax in series [3] was more than 10 ng/mL. Further, the Activity result with Mus musculus [4] is reported as “Toxic”.
For `C=C1/C(=C\C=C2/CCC[C@]3(C)[C@@H]([C@H](C)CC#CP(=O)(OCC)OCC)CC[C@@H]23)C[C@@H](O)C[C@@H]1O`, the outcome in the series on LM3, in the series on Mus musculus [12], in the series on Mus musculus [14] and in the series with HCT-116 was inactive. Besides, the result in the series on T98G [5], in the series on HN12 and in the series on T98G [8] was Active. Besides, the Activity entry with Mus musculus [6], with Mus musculus [7], in the series on Mus musculus [9], in the series on Mus musculus [11], in the series with Mus musculus [16] and in the series with Mus musculus [17] was “Non-toxic” each time. Further, the IC50 in the series with SVEC vGPCR (Mouse) was determined as 113 nM; in [10] it was 1.68 nM; with T98G [13], 36.1 nM; in series [15], 22.3 nM; in the series with T47D, 4.78 nM.
